Legend:
[1] = species: Homo sapiens; assay: Selectivity for human alpha3beta4 nAChR over human alpha7 nAChR
[2] = target: Neuronal acetylcholine receptor; alpha3/beta4 (Homo sapiens, UniProt P30926+P32297); assay: Antagonist activity at human alpha3beta4 nAChR expressed in HEK293 cells by calcium influx assay; format: functional, cell-based
[3] = target: Neuronal acetylcholine receptor; alpha4/beta2 (Homo sapiens, UniProt P17787+P43681); assay: Antagonist activity at human alpha4beta2 nAChR expressed in HEK293 cells by calcium influx assay; format: functional, cell-based
[4] = target: Acetylcholine receptor; alpha1/beta1/delta/gamma (Homo sapiens, UniProt P02708+P07510+P11230+Q07001); assay: Antagonist activity at human alpha-1-beta-1-gamma-delta nAChR expressed in human TE671 cells by calcium influx assay; format: functional, cell-based, TE-671
[5] = target: T1, 5-hydroxytryptamine receptor 3A (Homo sapiens, UniProt P46098); assay: Antagonist activity at human 5HT3 receptor by calcium influx assay; format: functional
T1 sequence (P46098 whole entry): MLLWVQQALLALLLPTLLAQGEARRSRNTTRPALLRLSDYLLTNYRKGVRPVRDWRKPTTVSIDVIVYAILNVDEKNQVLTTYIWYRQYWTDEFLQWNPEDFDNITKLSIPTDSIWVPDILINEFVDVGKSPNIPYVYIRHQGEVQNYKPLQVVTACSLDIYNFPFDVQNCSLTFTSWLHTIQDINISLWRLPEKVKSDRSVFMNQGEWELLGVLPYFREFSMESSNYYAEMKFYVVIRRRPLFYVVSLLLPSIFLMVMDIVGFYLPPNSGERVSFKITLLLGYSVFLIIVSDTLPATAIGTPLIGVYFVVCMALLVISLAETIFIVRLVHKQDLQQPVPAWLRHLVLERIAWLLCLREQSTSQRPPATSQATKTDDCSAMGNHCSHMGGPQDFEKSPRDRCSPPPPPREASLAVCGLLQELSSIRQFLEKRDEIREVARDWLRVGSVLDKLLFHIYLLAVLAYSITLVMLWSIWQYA

[6] = species: Homo sapiens; assay: Selectivity for human alpha4beta2 nAChR over human alpha7 nAChR
[7] = species: Homo sapiens; assay: Selectivity for human alpha-1-beta-1-gamma-delta nAChR over human alpha7 nAChR
[8] = species: Homo sapiens; assay: Selectivity for human 5HT3 receptor over human alpha7 nAChR
[9] = target: T2, Muscarinic acetylcholine receptor M1 (Homo sapiens, UniProt P11229); assay: Inhibition of human recombinant muscarinic M1 receptor
T2 sequence (P11229 whole entry): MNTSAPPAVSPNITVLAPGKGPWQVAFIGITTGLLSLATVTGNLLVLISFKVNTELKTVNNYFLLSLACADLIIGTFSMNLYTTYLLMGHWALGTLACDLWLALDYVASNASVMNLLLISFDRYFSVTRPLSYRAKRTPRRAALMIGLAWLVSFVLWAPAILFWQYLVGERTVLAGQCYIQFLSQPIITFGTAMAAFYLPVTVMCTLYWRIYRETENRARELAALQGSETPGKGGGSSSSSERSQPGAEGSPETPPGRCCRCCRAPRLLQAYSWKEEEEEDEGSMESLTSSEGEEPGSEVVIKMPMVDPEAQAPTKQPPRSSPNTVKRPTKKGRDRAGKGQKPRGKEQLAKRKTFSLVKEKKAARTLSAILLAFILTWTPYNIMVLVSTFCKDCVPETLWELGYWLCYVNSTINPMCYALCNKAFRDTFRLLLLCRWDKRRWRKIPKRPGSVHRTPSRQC

[10] = target: T3, Muscarinic acetylcholine receptor M2 (Homo sapiens, UniProt P08172); assay: Inhibition of human recombinant muscarinic M2 receptor
T3 sequence (P08172 whole entry): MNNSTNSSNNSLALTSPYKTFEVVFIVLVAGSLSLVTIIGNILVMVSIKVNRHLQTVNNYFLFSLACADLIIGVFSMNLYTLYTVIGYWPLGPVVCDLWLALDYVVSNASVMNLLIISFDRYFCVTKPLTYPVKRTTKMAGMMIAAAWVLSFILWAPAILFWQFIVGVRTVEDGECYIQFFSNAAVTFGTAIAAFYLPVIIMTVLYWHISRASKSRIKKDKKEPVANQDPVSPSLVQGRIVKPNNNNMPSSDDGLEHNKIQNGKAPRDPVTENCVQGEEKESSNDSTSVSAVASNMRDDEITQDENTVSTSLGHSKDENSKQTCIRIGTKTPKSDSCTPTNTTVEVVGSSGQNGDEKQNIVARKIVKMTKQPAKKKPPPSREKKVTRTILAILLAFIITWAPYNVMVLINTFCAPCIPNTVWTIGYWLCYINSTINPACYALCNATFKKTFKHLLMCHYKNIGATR

[11] = target: Muscarinic acetylcholine receptor M3 (Homo sapiens, UniProt P20309); assay: Inhibition of human recombinant muscarinic M3 receptor
[12] = target: T4, Muscarinic acetylcholine receptor M4 (Homo sapiens, UniProt P08173); assay: Inhibition of human recombinant muscarinic M4 receptor
T4 sequence (P08173 whole entry): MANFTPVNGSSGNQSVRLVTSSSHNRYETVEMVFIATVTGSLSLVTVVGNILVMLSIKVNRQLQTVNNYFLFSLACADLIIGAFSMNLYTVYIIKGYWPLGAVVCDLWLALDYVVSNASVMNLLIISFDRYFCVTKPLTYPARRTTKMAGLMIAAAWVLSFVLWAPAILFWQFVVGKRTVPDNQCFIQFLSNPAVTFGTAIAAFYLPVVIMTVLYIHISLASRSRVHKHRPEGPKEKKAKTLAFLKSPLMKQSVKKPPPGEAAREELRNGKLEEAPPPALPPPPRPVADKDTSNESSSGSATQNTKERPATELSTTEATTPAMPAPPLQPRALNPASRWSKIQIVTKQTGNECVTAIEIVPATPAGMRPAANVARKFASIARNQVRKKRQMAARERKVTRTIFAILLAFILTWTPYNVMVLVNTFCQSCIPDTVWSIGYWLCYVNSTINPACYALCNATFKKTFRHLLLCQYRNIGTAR

[13] = target: T5, Muscarinic acetylcholine receptor M5 (Homo sapiens, UniProt P08912); assay: Inhibition of human recombinant muscarinic M5 receptor
T5 sequence (P08912 whole entry): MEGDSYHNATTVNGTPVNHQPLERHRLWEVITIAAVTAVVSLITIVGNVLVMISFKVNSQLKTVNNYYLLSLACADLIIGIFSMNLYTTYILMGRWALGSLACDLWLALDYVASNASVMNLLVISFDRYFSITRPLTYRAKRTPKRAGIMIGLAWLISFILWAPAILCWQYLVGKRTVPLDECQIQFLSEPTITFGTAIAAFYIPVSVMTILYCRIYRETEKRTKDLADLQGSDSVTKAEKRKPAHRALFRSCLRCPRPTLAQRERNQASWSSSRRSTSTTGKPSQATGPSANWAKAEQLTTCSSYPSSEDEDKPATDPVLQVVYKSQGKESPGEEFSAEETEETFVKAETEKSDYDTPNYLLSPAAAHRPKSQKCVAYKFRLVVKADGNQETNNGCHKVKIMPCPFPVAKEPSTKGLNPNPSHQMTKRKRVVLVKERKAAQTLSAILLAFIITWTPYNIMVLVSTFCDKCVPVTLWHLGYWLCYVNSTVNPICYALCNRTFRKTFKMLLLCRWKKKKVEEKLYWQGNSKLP

[14] = Inhibition of sodium channel at 30 uM by patch-clamp technique
[15] = target: Neuronal acetylcholine receptor subunit alpha-7 (Homo sapiens, UniProt P36544); assay: Agonist activity at human recombinant alpha7 nAChR expressed in rat GH3 cells by calcium influx assay; format: functional, cell-based
Method in brief: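 GH3 cells recombinantly expressing human α7 nAChR; agonist activity. Each compound run in duplicate. EC50 taken from individual 8-point concentration-response curves and expressed as pEC50, with Emax given in %.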

[16] = target: Voltage-gated inwardly rectifying potassium channel KCNH2 (Homo sapiens, UniProt Q12809); assay: Inhibition of human ERG by patch-clamp technique
[17] = system: Heart; assay: Toxicity in langendorff isolated rabbit heart assessed as effect on QT interval prolongation up to 10 uM by whole heart assay; format: tissue-based, Oryctolagus cuniculus
Method in brief: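 Langendorff isolated rabbit heart, ex vivo whole-heart preparation. QT interval monitored at concentrations up to 10 µM.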

[18] = Octanol-water partition coefficient, log P of the compound; format: physicochemical
[19] = Protein binding in human plasma assessed as fraction unbound; format: ADME, cell-free
Method in brief: (§1)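 Binding to human and rat plasma protein, reported as the free (unbound) fraction in %.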

[20] = Protein binding in rat plasma assessed as fraction unbound; format: ADME, cell-free; method in brief: as §1
[21] = Metabolic stability in mouse liver microsomes assessed as hepatic extraction ratio; format: ADME, Microsome; settings: read-out: Activity
Method in brief: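 Compound incubated with mouse or human liver microsomes. In vitro hepatic extraction ratio reported as % compound depleted at the end of the experiment; half-life also given.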

[22] = system: Brain; assay: Drug level in DBA/2 mouse brain at 30 umol/kg, po after 1 hr; format: ADME, organism-based; settings: in vivo
Method in brief: (§2)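 Mice (n = 6) dosed 30 µmol/kg po. Brain and plasma levels measured at 1 h and 4 h after dosing, reported as pmol/g.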

[23] = system: Mus musculus; assay: Plasma concentration in DBA/2 mouse at 30 umol/kg, po after 1 hr; format: ADME, organism-based; settings: in vivo; method in brief: as §2
[24] = system: Brain; assay: Drug level in DBA/2 mouse brain at 30 umol/kg, po after 4 hrs; format: ADME, organism-based; settings: in vivo; method in brief: as §2
[25] = system: Mus musculus; assay: Plasma concentration in DBA/2 mouse at 30 umol/kg, po after 4 hrs; format: ADME, organism-based; settings: in vivo; method in brief: as §2

Sequence of Neuronal acetylcholine receptor subunit alpha-7 (P36544 whole entry): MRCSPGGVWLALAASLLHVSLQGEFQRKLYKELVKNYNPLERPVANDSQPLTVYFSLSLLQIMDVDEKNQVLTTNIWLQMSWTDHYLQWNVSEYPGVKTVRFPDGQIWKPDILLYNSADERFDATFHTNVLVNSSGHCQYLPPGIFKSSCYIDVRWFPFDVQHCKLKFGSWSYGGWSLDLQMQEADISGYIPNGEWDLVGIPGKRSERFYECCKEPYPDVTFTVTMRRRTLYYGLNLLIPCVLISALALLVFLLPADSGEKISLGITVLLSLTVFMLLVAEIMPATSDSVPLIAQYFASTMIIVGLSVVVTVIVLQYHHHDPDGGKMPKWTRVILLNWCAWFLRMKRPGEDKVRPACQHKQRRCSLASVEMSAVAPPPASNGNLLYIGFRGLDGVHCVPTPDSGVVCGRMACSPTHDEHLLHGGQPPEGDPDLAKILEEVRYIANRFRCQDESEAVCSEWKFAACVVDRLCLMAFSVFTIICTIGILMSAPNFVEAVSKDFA
Sequence of Neuronal acetylcholine receptor; alpha3/beta4 (P30926 whole entry): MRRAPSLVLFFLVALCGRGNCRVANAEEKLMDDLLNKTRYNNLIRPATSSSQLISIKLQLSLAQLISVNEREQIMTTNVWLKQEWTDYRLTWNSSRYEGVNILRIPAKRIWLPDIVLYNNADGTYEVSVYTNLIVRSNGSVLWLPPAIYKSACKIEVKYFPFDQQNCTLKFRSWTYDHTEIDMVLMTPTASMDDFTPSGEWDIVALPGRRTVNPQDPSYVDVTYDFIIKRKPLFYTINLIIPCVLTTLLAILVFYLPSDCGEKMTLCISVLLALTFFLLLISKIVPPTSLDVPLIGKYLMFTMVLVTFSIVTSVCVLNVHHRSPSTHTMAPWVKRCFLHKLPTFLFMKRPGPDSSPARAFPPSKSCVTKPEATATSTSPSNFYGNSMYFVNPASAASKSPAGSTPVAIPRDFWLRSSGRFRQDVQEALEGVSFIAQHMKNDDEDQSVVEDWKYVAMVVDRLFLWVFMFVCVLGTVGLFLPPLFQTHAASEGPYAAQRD
Sequence of Neuronal acetylcholine receptor; alpha3/beta4 (P32297 whole entry): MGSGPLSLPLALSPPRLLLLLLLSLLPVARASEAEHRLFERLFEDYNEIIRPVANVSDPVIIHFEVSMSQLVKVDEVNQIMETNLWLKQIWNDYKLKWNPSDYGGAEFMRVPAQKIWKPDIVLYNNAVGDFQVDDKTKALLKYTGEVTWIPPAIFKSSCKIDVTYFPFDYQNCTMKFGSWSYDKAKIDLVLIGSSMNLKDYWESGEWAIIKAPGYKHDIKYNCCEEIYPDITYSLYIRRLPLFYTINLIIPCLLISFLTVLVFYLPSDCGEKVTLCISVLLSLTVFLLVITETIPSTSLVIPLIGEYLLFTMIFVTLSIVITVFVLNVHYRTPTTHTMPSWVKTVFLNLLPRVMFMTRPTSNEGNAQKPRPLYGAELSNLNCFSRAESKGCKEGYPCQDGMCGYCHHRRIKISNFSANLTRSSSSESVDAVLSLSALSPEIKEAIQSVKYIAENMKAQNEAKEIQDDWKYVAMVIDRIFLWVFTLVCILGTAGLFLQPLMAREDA
Sequence of Neuronal acetylcholine receptor; alpha4/beta2 (P17787 whole entry): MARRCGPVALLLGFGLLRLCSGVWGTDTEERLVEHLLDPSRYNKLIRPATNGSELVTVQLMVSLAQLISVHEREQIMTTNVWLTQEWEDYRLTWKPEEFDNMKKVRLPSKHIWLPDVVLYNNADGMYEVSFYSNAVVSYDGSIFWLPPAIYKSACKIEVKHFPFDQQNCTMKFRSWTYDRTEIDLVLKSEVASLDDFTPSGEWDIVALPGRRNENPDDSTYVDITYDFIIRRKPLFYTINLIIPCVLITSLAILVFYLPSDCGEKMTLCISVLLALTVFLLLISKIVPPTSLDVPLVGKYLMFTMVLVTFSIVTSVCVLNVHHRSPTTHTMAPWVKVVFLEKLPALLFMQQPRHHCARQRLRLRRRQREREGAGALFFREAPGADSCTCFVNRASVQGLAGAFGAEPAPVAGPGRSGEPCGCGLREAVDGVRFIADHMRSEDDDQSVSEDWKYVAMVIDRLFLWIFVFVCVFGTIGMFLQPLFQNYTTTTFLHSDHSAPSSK
Sequence of Neuronal acetylcholine receptor; alpha4/beta2 (P43681 whole entry): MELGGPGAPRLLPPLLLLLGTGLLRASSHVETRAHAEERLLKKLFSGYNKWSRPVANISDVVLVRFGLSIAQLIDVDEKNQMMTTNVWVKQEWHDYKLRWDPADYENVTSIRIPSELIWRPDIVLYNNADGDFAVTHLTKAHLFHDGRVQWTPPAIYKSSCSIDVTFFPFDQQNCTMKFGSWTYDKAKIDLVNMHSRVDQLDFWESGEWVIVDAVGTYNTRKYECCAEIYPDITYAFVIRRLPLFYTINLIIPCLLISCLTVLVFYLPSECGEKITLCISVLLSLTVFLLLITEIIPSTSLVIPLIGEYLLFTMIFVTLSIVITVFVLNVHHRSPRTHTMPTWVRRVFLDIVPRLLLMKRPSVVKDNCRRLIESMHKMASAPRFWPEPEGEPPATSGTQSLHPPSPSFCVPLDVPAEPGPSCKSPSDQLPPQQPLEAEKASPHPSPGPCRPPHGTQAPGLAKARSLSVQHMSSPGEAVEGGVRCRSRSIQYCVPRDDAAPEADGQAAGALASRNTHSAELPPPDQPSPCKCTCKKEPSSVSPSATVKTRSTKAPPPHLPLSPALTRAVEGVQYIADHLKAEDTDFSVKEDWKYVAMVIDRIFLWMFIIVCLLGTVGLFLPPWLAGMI
Sequence of Acetylcholine receptor; alpha1/beta1/delta/gamma (P02708 whole entry): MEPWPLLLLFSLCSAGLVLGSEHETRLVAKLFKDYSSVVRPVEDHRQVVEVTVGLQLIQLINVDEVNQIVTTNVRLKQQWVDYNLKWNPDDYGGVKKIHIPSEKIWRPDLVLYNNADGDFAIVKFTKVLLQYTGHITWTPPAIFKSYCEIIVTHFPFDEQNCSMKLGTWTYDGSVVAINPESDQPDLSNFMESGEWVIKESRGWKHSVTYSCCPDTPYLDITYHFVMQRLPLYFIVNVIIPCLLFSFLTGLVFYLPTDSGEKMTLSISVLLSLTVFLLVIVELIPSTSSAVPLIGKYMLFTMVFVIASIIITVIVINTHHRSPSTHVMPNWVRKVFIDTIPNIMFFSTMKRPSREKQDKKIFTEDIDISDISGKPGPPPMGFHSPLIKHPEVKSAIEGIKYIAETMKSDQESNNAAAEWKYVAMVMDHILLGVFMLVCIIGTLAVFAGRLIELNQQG
Sequence of Acetylcholine receptor; alpha1/beta1/delta/gamma (P07510 whole entry): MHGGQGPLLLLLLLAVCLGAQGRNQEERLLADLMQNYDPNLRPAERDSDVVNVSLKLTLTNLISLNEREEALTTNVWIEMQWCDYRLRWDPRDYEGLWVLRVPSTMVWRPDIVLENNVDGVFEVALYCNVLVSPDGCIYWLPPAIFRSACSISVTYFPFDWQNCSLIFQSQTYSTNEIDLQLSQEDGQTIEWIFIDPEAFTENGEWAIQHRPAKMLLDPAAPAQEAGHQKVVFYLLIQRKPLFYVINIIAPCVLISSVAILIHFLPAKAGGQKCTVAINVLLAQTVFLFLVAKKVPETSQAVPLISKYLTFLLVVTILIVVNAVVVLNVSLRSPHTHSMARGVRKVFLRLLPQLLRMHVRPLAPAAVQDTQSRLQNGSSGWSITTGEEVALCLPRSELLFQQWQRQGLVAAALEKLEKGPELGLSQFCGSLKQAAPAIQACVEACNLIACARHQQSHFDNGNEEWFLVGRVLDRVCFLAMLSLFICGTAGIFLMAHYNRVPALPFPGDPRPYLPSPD
Sequence of Acetylcholine receptor; alpha1/beta1/delta/gamma (P11230 whole entry): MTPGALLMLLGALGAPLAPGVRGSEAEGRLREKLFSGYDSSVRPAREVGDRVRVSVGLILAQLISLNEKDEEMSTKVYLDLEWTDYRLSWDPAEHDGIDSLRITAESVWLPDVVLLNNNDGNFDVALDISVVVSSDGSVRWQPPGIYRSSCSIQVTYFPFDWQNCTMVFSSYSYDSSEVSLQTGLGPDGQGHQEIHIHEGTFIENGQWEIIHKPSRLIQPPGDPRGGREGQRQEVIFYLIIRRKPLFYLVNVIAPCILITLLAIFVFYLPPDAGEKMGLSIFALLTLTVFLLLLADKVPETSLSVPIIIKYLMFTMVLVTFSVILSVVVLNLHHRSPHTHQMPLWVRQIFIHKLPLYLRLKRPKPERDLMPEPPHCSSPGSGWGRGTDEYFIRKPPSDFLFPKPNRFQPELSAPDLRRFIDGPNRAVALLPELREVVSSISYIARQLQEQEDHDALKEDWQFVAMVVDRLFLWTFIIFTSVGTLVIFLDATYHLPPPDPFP
Sequence of Acetylcholine receptor; alpha1/beta1/delta/gamma (Q07001 whole entry): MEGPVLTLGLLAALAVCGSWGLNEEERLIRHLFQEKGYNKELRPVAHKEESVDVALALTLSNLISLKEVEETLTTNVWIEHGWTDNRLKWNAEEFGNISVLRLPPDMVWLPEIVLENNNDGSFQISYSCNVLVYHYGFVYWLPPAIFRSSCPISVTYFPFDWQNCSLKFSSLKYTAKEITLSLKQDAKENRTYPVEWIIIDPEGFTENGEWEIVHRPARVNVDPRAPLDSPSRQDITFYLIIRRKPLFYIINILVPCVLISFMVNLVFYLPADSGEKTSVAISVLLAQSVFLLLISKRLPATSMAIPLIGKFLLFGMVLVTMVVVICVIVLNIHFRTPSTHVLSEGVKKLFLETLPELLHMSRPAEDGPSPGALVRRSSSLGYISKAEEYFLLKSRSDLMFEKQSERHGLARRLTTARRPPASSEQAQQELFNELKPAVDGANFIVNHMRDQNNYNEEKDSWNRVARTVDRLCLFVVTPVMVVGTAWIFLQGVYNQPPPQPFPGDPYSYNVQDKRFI

## C[C@H](OC(=O)N[C@@H]1CN2CCC1CC2)c1ccccc1F
[1]
  Ratio: 200
[2]
  IC50: 20 µM
[3]
  IC50: 25.1 µM
[4]
  IC50: 126 µM
[5]
  IC50: 20 µM
[6]
  Ratio: 251
[7]
  Ratio: 1260
[8]
  Ratio: 200
[9]
  IC50: > 10 µM
[10]
  IC50: > 10 µM
[11]
  IC50: > 10 µM
[12]
  IC50: > 10 µM
[13]
  IC50: > 10 µM

## CN1C(=O)[C@@H](CN2CCCCC2)C[C@H]1C#Cc1ccccc1 (relative stereo)
[14]
  inhibition: 33%
[15]
  EC50: 0.01 µM
  Emax: 104%
[1]
  Ratio: 126
[16]
  IC50: 6.85 µM
[2]
  IC50: 1.26 µM
[3]
  IC50: 7.94 µM
[4]
  IC50: 12.6 µM
[5]
  IC50: 251 µM
[6]
  Ratio: 820
[7]
  Ratio: 1300
[8]
  Ratio: 26400
[17]
  Activity: Non-toxic
[18]
  logP: 3.7
[19]
  fraction unbound: 0.17
[20]
  fraction unbound: 0.31
[21]
  hepatic extraction ratio: 0.9
[22]
  Drug uptake: 239 pmol/g
[23]
  Cp: 18 pmol/g
[24]
  Drug uptake: 64 pmol/g
[25]
  Cp: 4 pmol/g
